Tests used:
Format in all cases: functional, cell-based
A549 = assay: Cytotoxicity against human A549 cells after 72 hrs by SRB assay; settings: A549, 72 h
How it was run: (§1)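 Cells kept as monolayers at 37 °C in 5% CO2 with 10% heat-inactivated FBS; A549 was grown in DMEM, HepG2 and MCF-7 in RPMI. Trypsinized cells were seeded at 1000-2000/well, left 24 h, then exposed 72 h to a range of concentrations. Cells were fixed with 10% TCA (1 h, 4 °C) and stained with 0.4% SRB in 1% acetic acid for 10 min. Dye was dissolved in Tris-HCl, OD read at 564 nm, and IC50 taken from %-viability dose-response curves.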

MCF7 = assay: Cytotoxicity against human MCF7 cells after 72 hrs by SRB assay; settings: MCF7, 72 h; how it was run: as §1
HepG2 = assay: Cytotoxicity against human HepG2 cells after 72 hrs by SRB assay; settings: HepG2, 72 h; how it was run: as §1

SMILES | IC50 (A549) | IC50 (MCF7) | IC50 (HepG2)
Cc1c(-c2csc(/N=C3\S/C(=C\c4ccco4)C(=O)N3c3ccccc3)n2)c(=O)n(-c2ccccc2)n1C | 13.7 µM | 22.4 µM | 16.6 µM
Cc1ccc(/C=C2\S/C(=N\c3nc(-c4c(C)n(C)n(-c5ccccc5)c4=O)cs3)N(c3ccccc3)C2=O)cc1 | > 100 µM | > 100 µM | > 100 µM
CCOC(=O)c1nn(-c2ccc(C)cc2)/c(=N/c2nc(-c3c(C)n(C)n(-c4ccccc4)c3=O)cs2)s1 | > 100 µM | > 100 µM | > 100 µM
COc1ccc(/C=C2\S/C(=N\c3nc(-c4c(C)n(C)n(-c5ccccc5)c4=O)cs3)N(c3ccccc3)C2=O)cc1 | 9.1 µM | 26.1 µM | 13.2 µM
CCOC(=O)c1nn(-c2ccccc2)/c(=N/c2nc(-c3c(C)n(C)n(-c4ccccc4)c3=O)cs2)s1 | > 100 µM | > 100 µM | > 100 µM
COc1ccc(-n2nc(C(C)=O)s/c2=N\c2nc(-c3c(C)n(C)n(-c4ccccc4)c3=O)cs2)cc1 | 26.5 µM | 64.5 µM | 41.2 µM
CC(=O)c1nn(-c2ccccc2)/c(=N/c2nc(-c3c(C)n(C)n(-c4ccccc4)c3=O)cs2)s1 | > 100 µM | > 100 µM | 67.1 µM
CC(=O)c1nn(-c2ccc(Cl)cc2)/c(=N/c2nc(-c3c(C)n(C)n(-c4ccccc4)c3=O)cs2)s1 | > 100 µM | > 100 µM | > 100 µM
Cc1c(-c2csc(/N=C3\SCC(=O)N3c3ccccc3)n2)c(=O)n(-c2ccccc2)n1C | > 100 µM | > 100 µM | 70.5 µM
Cc1c(-c2csc(/N=c3\sc(-c4ccccc4)nn3-c3ccccc3)n2)c(=O)n(-c2ccccc2)n1C | > 100 µM | > 100 µM | > 100 µM
CCOC(=O)c1nn(-c2ccc([N+](=O)[O-])cc2)/c(=N/c2nc(-c3c(C)n(C)n(-c4ccccc4)c3=O)cs2)s1 | 8.68 µM | 10 µM | 8.11 µM
Cc1c(-c2csc(/N=C3\S/C(=C\c4ccccc4)C(=O)N3c3ccccc3)n2)c(=O)n(-c2ccccc2)n1C | > 100 µM | > 100 µM | 63.4 µM
Cc1c(-c2csc(/N=C3\S/C(=C\c4ccc(Cl)cc4)C(=O)N3c3ccccc3)n2)c(=O)n(-c2ccccc2)n1C | > 100 µM | > 100 µM | > 100 µM
Cc1c(-c2csc(NC(=S)Nc3ccccc3)n2)c(=O)n(-c2ccccc2)n1C | 7.74 µM | 10.1 µM | 8.35 µM
COc1cccc2c1C(=O)c1c(O)c3c(c(O)c1C2=O)C[C@@](O)(C(=O)CO)C[C@@H]3O[C@H]1C[C@H](N)[C@H](O)[C@H](C)O1 [DOXORUBICIN] | 0.411 µM | – | 0.877 µM
CC(=O)c1nn(-c2ccc([N+](=O)[O-])cc2)/c(=N/c2nc(-c3c(C)n(C)n(-c4ccccc4)c3=O)cs2)s1 | > 100 µM | > 100 µM | > 100 µM
CCOC(=O)c1nn(-c2ccc(OC)cc2)/c(=N/c2nc(-c3c(C)n(C)n(-c4ccccc4)c3=O)cs2)s1 | 13.1 µM | 15.9 µM | 12.9 µM
CC(=O)c1nn(-c2ccc(C)cc2)/c(=N/c2nc(-c3c(C)n(C)n(-c4ccccc4)c3=O)cs2)s1 | 20.7 µM | 56.8 µM | 31.7 µM
CCOC(=O)c1nn(-c2ccc(Cl)cc2)/c(=N/c2nc(-c3c(C)n(C)n(-c4ccccc4)c3=O)cs2)s1 | > 100 µM | > 100 µM | > 100 µM
Cc1c(-c2csc(/N=C3\S/C(=C\c4ccc(N(C)C)cc4)C(=O)N3c3ccccc3)n2)c(=O)n(-c2ccccc2)n1C | > 100 µM | > 100 µM | > 100 µM
